Laboratory results as given in ChEMBL document CHEMBL4673193, “Investigation of thiazolyl-benzothiophenamides as potential agents for African sleeping sickness” (RSC Med Chem, 2020).
pIC50: −log10 of the molar value.

Assays:
[1] = system: Trypanosoma brucei brucei; experiment: Antitrypanosomal activity against Trypanosoma brucei brucei 427 assessed as parasite growth inhibition incubated for 48 hrs by resazurin dye based assay; assay type: functional, organism-based; settings: for pIC50: Trypanosoma brucei, 427, 48 h, read-out: IC50
How it was run: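 Log-phase T. b. brucei 427 at 1200 parasites/mL in HMI-9 with 10% FCS, preincubated 24 h at 37 °C/5% CO₂. Serial dilutions made in DMEM, final 83.34 to 0.04 μM, 48 h exposure. 0.49 mM resazurin solution added, then 2 h at 37 °C plus 22 h at room temperature. Fluorescence read at ex 535/em 590 nm; IC50 from concentration curves.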

[2] = Selectivity index, ratio of IC50 for human HEK293 cells to IC50 for antitrypanosomal activity against Trypanosoma brucei brucei 427; assay type: toxicity; settings: read-out: Ratio IC50
[3] = Selectivity index, ratio of IC50 for rat L6 cells to IC50 for antitrypanosomal activity against bloodstream form of Trypanosoma brucei rhodesiense STIB900; assay type: toxicity; settings: read-out: Ratio IC50
[4] = system: HEK293; experiment: Cytotoxicity against human HEK293 cells assessed as reduction in cell viability at 79.4 uM incubated for 48 hrs by resazurin dye based assay relative to control; settings: hek293, 48 h
[5] = system: L6; experiment: Cytotoxicity against rat L6 cells assessed as reduction in cell viability after 70 hrs by Alamar blue dye-based fluorometric analysis; settings: L6, 70 h
How it was run: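 Rat skeletal myoblast L6 cells, 4000 per well in RPMI 1640 with L-glutamine and 10% FBS. Eleven 3-fold dilutions from 100 to 0.002 μg/mL, 70 h. Wells checked by microscope, then Alamar Blue added for 2 h. Fluorescence read at 536/588 nm; IC50 by linear and 4-parameter logistic regression of dose-inhibition curves.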

[6] = system: Trypanosoma brucei rhodesiense; experiment: Antitrypanosomal activity against bloodstream form of Trypanosoma brucei rhodesiense STIB900 incubated for 70 hrs by Alamar blue dye-based fluorometric analysis; assay type: functional, organism-based; settings: STIB900, 70 h
[7] = system: HEK293; experiment: Cytotoxicity against human HEK293 cells assessed as reduction in cell viability at 83.3 uM incubated for 48 hrs by resazurin dye based assay relative to control; settings: hek293, 48 h
[8] = system: Trypanosoma brucei brucei; experiment: Antitrypanosomal activity against Trypanosoma brucei brucei 427 assessed as parasite growth inhibition at 83.3 uM incubated for 48 hrs by resazurin dye based assay relative to control; assay type: functional; set-up: scale not given: the % may be the effect or the level left
[9] = system: HEK293; experiment: Cytotoxicity against human HEK293 cells assessed as reduction in cell viability incubated for 48 hrs by resazurin dye based assay; settings: for pIC50: Homo sapiens, HEK293, 48 h, read-out: IC50
How it was run: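 HEK293 cells at 7.27×10⁴ cells/mL in DMEM with 10% FCS, preincubated 24 h at 37 °C/5% CO₂. Compounds serially diluted in DMEM, final 83.34 to 0.04 μM, 48 h. 0.49 mM resazurin solution in medium added, then 2 h at 37 °C plus 22 h at room temperature. Fluorescence read at 535/590 nm; IC50 calculated.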

[10] = system: HEK293; experiment: Cytotoxicity against human HEK293 cells assessed as reduction in cell viability at 41.7 uM incubated for 48 hrs by resazurin dye based assay relative to control; settings: hek293, 48 h
[11] = system: Trypanosoma brucei brucei; experiment: Antitrypanosomal activity against Trypanosoma brucei brucei 427 assessed as parasite growth inhibition at 41.7 uM incubated for 48 hrs by resazurin dye based assay relative to control; assay type: functional; set-up: scale not given: the % may be the effect or the level left
[12] = system: Trypanosoma brucei brucei; experiment: Antitrypanosomal activity against Trypanosoma brucei brucei 427 assessed as parasite growth inhibition at 79.4 uM incubated for 48 hrs by resazurin dye based assay relative to control; assay type: functional; set-up: scale not given: the % may be the effect or the level left
[13] = Selectivity index, ratio of IC50 for antitrypanosomal activity against bloodstream form of Trypanosoma brucei rhodesiense STIB900 to IC50 for antitrypanosomal activity against Trypanosoma brucei brucei 427; assay type: functional

SMILES | pIC50 [1] | selectivity ratio [2] | Activity [7] | also measured
Nc1nc(N)nc(Nc2ccc([As]3SCC(CO)S3)cc2)n1 (stereo unspecified) [MELARSOPROL] |  |  |  | pIC50 [6]: 7.85
O=C1CCCc2nc(NC(=O)c3sc4ccccc4c3-c3ccccc3)sc21 |  |  | < 50% | Activity [8]: 77%
COc1ccc(-c2c(C(=O)Nc3nc4c(s3)C(=O)CCC4)sc3ccccc23)cc1 | 5.14 | > 12 | 88% | 
N=C(N)c1ccc(OCCCCCOc2ccc(C(=N)N)cc2)cc1 [PENTAMIDINE] | 8.67 | 307 |  | 
CC1(C)CC(=O)c2sc(NC(=O)c3sc4ccccc4c3-c3ccccc3)nc2C1 |  |  |  | Activity [10]: < 50%; Activity [11]: 93%
O=C(Nc1nc2c(s1)CCCC2)c1sc2ccccc2c1Cl |  |  | < 50% | Activity [8]: 89%
O=C(Nc1nccs1)c1sc2ccccc2c1Cl |  |  | < 50% | Activity [8]: 96%
O=C(Nc1nc2c(s1)C(=O)CCC2)c1cc2ccccc2s1 |  |  |  | Activity [12]: 97%; Activity [4]: < 50%
COc1cccc2cc(C(=O)Nc3nc4c(s3)C(=O)CC(C)(C)C4)sc12 |  |  |  | IC50 [1]: Nd(Insoluble); selectivity ratio [3]: 6; pIC50 [5]: 4.26; pIC50 [6]: 5.06; IC50 ([9]; hek293): Nd(Insoluble)
CC1(C)CC(=O)c2sc(NC(=O)c3cccs3)nc2C1 |  |  |  | Activity [12]: 90%; Activity [4]: < 50%
CC1(C)CC(=O)c2sc(NC(=O)c3sc4ccccc4c3-c3ccc(C(F)(F)F)cc3)nc2C1 |  |  | < 50% | Activity [8]: <50%
COc1cc([C@@H]2c3cc4c(cc3[C@H](O)[C@H]3COC(=O)[C@H]23)OCO4)cc(OC)c1OC [PODOFILOX] |  |  |  | pIC50 [5]: 7.96
C=CCN(C(=O)c1sc2ccccc2c1Cl)c1nc2c(s1)C(=O)CCC2 |  |  | < 50% | Activity [8]: <50%
O=C1CCCc2nc(NC(=O)c3sc4ccccc4c3-c3ccc(C(F)(F)F)cc3)sc21 |  |  | 59% | Activity [11]: 97%
COc1cccc(-c2c(C(=O)Nc3nc4c(s3)C(=O)CCC4)sc3ccccc23)c1 | 5.03 | > 9 | 88% | 
O=C1CCCc2nc(NC(=O)c3sc4cc(Br)ccc4c3Cl)sc21 |  |  |  | Activity [12]: 78%; Activity [4]: < 50%
O=C1CCCc2nc(NC(=O)c3sc4ccccc4c3-c3cccc4ccccc34)sc21 | 5.20 | 1 |  | pIC50 [9]: 5.33
Cc1ccc2c(Cl)c(C(=O)Nc3nc4c(s3)C(=O)CCC4)sc2c1 | 5.11 | > 11 | < 50% | 
CC1(C)CC(=O)c2sc(NC(=O)c3sc4ccccc4c3-c3cccc4ccccc34)nc2C1 |  |  | 52% | Activity [8]: 100%
O=C(Nc1nc2ccccc2s1)c1sc2ccccc2c1Cl |  |  | < 50% | Activity [8]: <50%

Now from value to molecule, other results behind:

pIC50 [1] | SMILES | selectivity ratio [2] | Activity [7] | also measured
6.12 | CC1(C)CC(=O)c2sc(NC(=O)c3cc4ccccc4s3)nc2C1 | > 106 |  | selectivity ratio [3]: 13; Activity [4]: < 50%; pIC50 [5]: 4.18; pIC50 [6]: 5.30
5.64 | Cc1ccc2c(Cl)c(C(=O)Nc3nc4c(s3)C(=O)CC(C)(C)C4)sc2c1 | > 37 | < 50% | 
6.14 | CC1(C)CC(=O)c2sc(NC(=O)c3sc4ccccc4c3Cl)nc2C1 | 14 |  | pIC50 [9]: 4.98
5.23 | COc1ccc2sc(C(=O)Nc3nc4c(s3)C(=O)CC(C)(C)C4)c(Cl)c2c1 | > 14 | < 50% | 
5.19 | CC1(C)CC(=O)c2sc(NC(=O)c3sc4cc(Br)ccc4c3Cl)nc2C1 | > 12 |  | Activity [4]: < 50%
6.49 | CC1(C)CC(=O)c2sc(NC(=O)c3sc4c(Br)cccc4c3Cl)nc2C1 | > 130 |  | selectivity ratio [3]: 4; pIC50 [5]: 4.60; pIC50 [6]: 5.15; Activity [10]: < 50%
5.60 | O=C1CCCc2nc(NC(=O)c3sc4ccccc4c3Cl)sc21 | > 48 | < 50% | selectivity ratio [3]: 3; pIC50 [5]: 4.60; Ratio IC50 [13]: 4; pIC50 [6]: 5.05
5.55 | CC1(C)CC(=O)c2sc(NC(=O)c3cc4cccc(-c5ccccc5)c4s3)nc2C1 | > 28 |  | Activity [4]: < 50%
5.85 | CC1(C)CC(=O)c2sc(NC(=O)c3nc4ccccc4s3)nc2C1 | > 56 |  | selectivity ratio [3]: 3; Activity [4]: < 50%; pIC50 [5]: 4.52; pIC50 [6]: 4.98
5.54 | COc1ccc(-c2c(C(=O)Nc3nc4c(s3)C(=O)CC(C)(C)C4)sc3ccccc23)cc1 | > 29 | < 50% | 
5.66 | COc1cccc(-c2c(C(=O)Nc3nc4c(s3)C(=O)CC(C)(C)C4)sc3ccccc23)c1 | > 38 | < 50% | 
